The list is not random: actives were taken first. Their share in the collection is about 3%.
PfHsp90 set2: growth inhibition of PfHsp90-expressing yeast, primary screen, antimalarial PfHsp90 inhibitor project, S. cerevisiae, BacTiter-Glo luminescence, single point, set 2; BacTiter-Glo ATP, 48 h; yeast lacking PDR1 and PDR3 efflux regulators; inhibition, % at 9.4 µM; 310,000 tested, 0.32% active; AID 504621, 2011;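 active means every replicate shows inhibition above about 80%, whatever the replicate mean, limit read from the data; inconclusive means mean inhibition reaches the set limit but some replicate falls short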;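 further: 0% = DMSO neutral controls and 100% = 20 µM radicicol positive controls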
CaV13 FRET inh: Disruptors of the CACNA1D IQ motif to Ca2+-dependent inactivation inhibitor domain association, primary screening, Förster resonance energy transfer in intact living …; HEK cells, CFP/YFP FRET ICDI-IQ, plate reader, 10 min; percent FRET-ratio fall versus neutral wells; AID 743397; 340,000 tested, 0.098% active; inhibition, % at 12.3 µM;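 active means mean replicate inhibition of at least 30% and at least 1% of replicates passing that level; inconclusive means only one of the two criteria is met; inactive means neither criterion is met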;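 further: 0% = median of the neutral control wells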
Glyco luc inh: increase of ERlucT glycosylation luciferase signal, primary screen, N-linked glycosylation inhibitor project, D54 ERlucT cells, luminescence, set 2 | D54 ERlucT glycosylation luciferase reporter, 24 h; percent of 100 nM tunicamycin response | 360,000 tested, 0.23% active | reporter increase, % at 12.5 µM;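 active means mean luciferase reporter signal, scaled so untreated is 0 and the glycosylation-blocking control 100, at or above a set limit in every replicate; inconclusive means mean reaches the limit but not every replicate does; inactive means mean below the limit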;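 further: luciferase carries N-glycosylation sites so blocking glycosylation raises the light; 0% = median of neutral control wells and 100% = median of 100 nM tunicamycin wells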
T cruzi inh: inhibitors of intracellular T. cruzi growth, primary screen, luminescence, NIH3T3 host cells | T. cruzi beta-gal in NIH3T3, 90 h | inhibition, % (no concentration beside the values) | 300,000 tested, 1.4% active | AID 1885, 2009;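 active means mean inhibition across valid replicates above about 55%, limit read from the data; inconclusive means mean below that limit but half or more replicates reach it; inactive means mean below it, under half of replicates reach it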;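 further: signal also drops with host cell toxicity which is not excluded here; 0% = plate median of DMSO wells and 100% = zero luminescence signal; higher percent means less beta-gal luminescence so fewer parasites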
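Assay system: NIH/3T3 fibroblasts plus reporter T. cruzi. Amount: NIH/3T3 cells, 5,000 per well. Buffer or medium: DMEM, 2% fetal bovine serum. Doses: compound pinned at 50 nL/well, DMSO. Schedule: ≥90 h infection period, 3 h prior cell attachment. Signal: luminescent β-galactosidase signal after 60 min lysis. Read-out: parasite load inhibition, %.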
HSF1 activator: HSF-1 activators, primary screen, NIH3T3-HGL cells, MG132 stress, luminescence, single point; NIH3T3-HGL HSF-1 luciferase reporter, 8 h; 100% = twice DMSO control signal; activation, % at 9 µM; 300,000 tested, 1.7% active;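 active means mean replicate activation of at least 50% with a set share of replicates each reaching 50%; inconclusive means only one of those two conditions met; inactive means mean below 50% and too few replicates reaching it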;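 further: 0% = median of the neutral control wells and 100% = twice that signal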
PvdQ acylase: P. aeruginosa PvdQ acylase inhibitors, primary screen, biochemical, fluorescence, plate reader and imaging, single point; 340,000 tested, 0.063% active; purified PvdQ acylase; inhibition, % at 10 µM; AID 488965, 2010; PvdQ acylase [Pseudomonas aeruginosa LESB58]; in the data active means inhibition above about 30%, passing the limit was not always enough; inconclusive means no clear call, values can overlap the other calls;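 further: 0% = vehicle neutral wells and 100% = reference inhibitor wells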
* = called active by the depositor; ? = inconclusive; · = no result shown; + = active, no number.

SMILES	PfHsp90 set2	CaV13 FRET inh	Glyco luc inh	T cruzi inh	HSF1 activator	PvdQ acylase
CC(C)NCC(O)COC1C2CC3CC(C2)CC1C3 (stereo not given)	11	-5	0	62*	-15	-12
COc1ccc(OC)c2nc3c(C(=O)NCCN(C)C)cccc3nc12	0	-5	91*	·	·	5
COC(=O)C[C@@H]1CC[C@@H](NS(=O)(=O)c2cccc(OC)c2)[C@@H](CO)O1	·	-5	·	·	·	·
O=S(=O)(c1ccccc1)N1CCCc2nc(-c3ccccc3)ccc21	·	-4	·	·	·	·
O=C(/C=C/c1cc[n+](CC(=O)c2ccc3cccc4c3c2CC4)cc1)c1ccc2cccc3c2c1CC3	0	·	1	63*	7	-7
CCOC(=O)C1(C)CCCCCN1C(=O)c1ccc(OC)cc1 (stereo not given)	·	-11	-1	·	·	·
CCC(=O)N1CCCC(C)(C(=O)NS(=O)(=O)c2ccccc2Cl)C1 (stereo not given)	·	-7	-1	·	·	·
c1ccc(Cn2nnnc2C(c2cccnc2)N2CCN(c3ccccc3)CC2)cc1 (stereo not given)	-87	-5	-3	81*	12	-5
Brc1ccc(OCc2ccccc2)c(CNCc2ccncc2)c1	·	-5	-4	56*	6	0
O=C1NC[C@H](CCCCN2C[C@H](Cc3ccc(O)cc3)N(CC3CCCCC3)C(=O)C2=O)N(CC2CCCCC2)C1=O	·	-4	·	·	·	·
CN(C)CC(=O)N1c2ccccc2CCc2ccc(NC(=O)c3ccc(N)cc3)cc21	14	·	0	18	5	-11
Cc1cccc(NS(=O)(=O)c2cc3c4c(c2)CCN4C(=O)CC3)c1C	-13	·	-2	1	-3	-10
COCCNC(=O)C1(C)CCCN(Cc2cccc(OC(=O)c3ccccc3)c2)C1 (stereo not given)	·	-6	1	·	·	·
CCS(=O)(=O)NCC(c1cccnc1)N1CCN(c2ccc(OC)cc2)CC1 (stereo not given)	-54	4	2	58*	3	-8
CC(C)C[C@H]1CN(CCCC[C@H]2CNC(=O)C(=O)N2CCC2CCCCC2)C(=O)C(=O)N1CC1CCCCC1	·	-4	·	·	·	·
Cc1ccc(C2=NN3C(C2)c2ccccc2OC32C(=O)Nc3ccccc32)cc1 (stereo not given)	-29	·	-8	21	26	-19
Cc1c(NC(=O)CSc2nnc(-c3ccccc3F)o2)c(=O)n(-c2ccccc2)n1C	·	-5	6	·	·	·
N/C(=N\O)c1ccc([N+](=O)[O-])s1	-1	-5	6	16	-1	-5
CN1C(=O)C2(Oc3ccccc3C3CC(c4ccccc4)=NN32)c2ccccc21 (stereo not given)	-20	·	-2	9	76*	-16
O=C(N/N=C/c1ccc(OC(F)F)cc1)c1ccc(Br)cc1	-17	-6	-2	12	1	-6
N#C/C(=C\c1ccc(N2CCOCC2)o1)C(=O)NCCc1ccccc1	-21	+	1	16	1	-5
Cc1ccc(NC(=O)C(c2ccccc2)C2CCCC2)cc1 (stereo not given)	-2	-18	-4	29	-3	-2
Nc1[nH]c(C(=O)c2ccccc2)c(-c2cccnc2)c1C(=O)c1ccccc1	·	-6	·	·	·	·
CCn1c(C(=O)NCc2cccnc2)cc2sc(Cl)cc21	0	-9	-2	62*	14	-13
O=[N+]([O-])c1ccc(O)c(/C=N/Nc2ccc(Cl)nn2)c1	13	-7	-13	84*	41	11
SMILES	PfHsp90 set2	CaV13 FRET inh	Glyco luc inh	T cruzi inh	HSF1 activator	PvdQ acylase
CCn1cc(/C=C(\NC(=O)c2ccccc2OC)C(=O)NCCN2CCOCC2)c2ccccc21	·	-10	4	·	·	·
CCOC(=O)N1CCN(C(c2ccnc3ccccc23)c2nnnn2-c2ccc3c(c2)OCCO3)CC1 (stereo not given)	·	-6	·	·	·	·
O=c1[nH]c2ccccc2nc1-c1ccccc1	-40	-3	2	-16	3	-14
O=S(=O)(c1ccc(NC(=S)NCCC(c2ccccc2)c2ccccc2)cc1)N1CCOCC1	4	-4	-5	61*	11	9
CC[n+]1c(/C=C2\C=C(C)CC(C)(C)C2)sc2ccccc21	16	·	3	46	85*	-15
COc1ccc(-c2nc3cc([N+](=O)[O-])ccc3o2)cc1	-13	-19	-10	-6	59*	-13
Cc1ccc2oc(-c3cccc(N)c3)nc2c1	0	-5	-15	12	70*	-6
COc1ccc(CN(C2CCCC2)S(=O)(=O)c2cc(Br)ccc2Br)c(OC)c1	·	-4	·	·	·	·
COC(=O)C1=C(C)N(Cc2ccccc2C(F)(F)F)C(=NCc2cccc(C(F)(F)F)c2)NC1c1cccc(Cl)c1 (stereo not given)	·	-6	·	·	·	·
Cc1ccc2nc3c(cc(C(=O)NCC4CCCO4)c(=N)n3CCCOC(C)C)c(=O)n2c1 (stereo not given)	-48	5	2	·	·	-126
Cc1ccccc1-c1ccc(Nc2ccc(N3CCOCC3)cc2)nn1	14	·	0	70*	7	-18
Cc1cccc(N2C(=N)SCC2=O)c1C	-15	-6	2	-15	77*	-6
CCOc1ccccc1CN1CCN(CC2=Cc3cc(OC)ccc3OC2)CC1CCO (stereo not given)	-1	-5	0	55*	-15	-6
O=C1CC(NNc2nc3ccccc3s2)C(=O)N1c1ccccc1 (stereo not given)	·	-10	2	-15	43	-16
COc1cccc(-c2nc(CCl)cs2)c1	-30	-4	-5	61*	8	22
O=C(N/N=C/c1ccc([N+](=O)[O-])o1)C1CC1	-5	-4	9	73*	7	-4
Cc1cc(Br)c(Cl)cc1NC(=O)CN1C(=O)C2C3CC(c4ccccc4)C(C3)C2C1=O (stereo not given)	5	-4	4	56*	10	-4
COC(=O)[C@H](Cc1ccccc1)N1Cc2ccccc2Oc2cc(Br)ccc2S1(=O)=O	·	-9	·	·	·	·
C#CCOc1ccc(CNC[C@H]2O[C@@H](n3ccc(=O)[nH]c3=O)[C@H](O)[C@@H]2O)cc1	·	-6	1	·	·	·

Screening results deposited in PubChem BioAssay by Broad Institute.
